This note sets out measurements from the EternaBench riboswitch data.

This data set relates to MS2 coat protein. The data set is described as follows: apparent Kd, MS2 coat protein; higher = weaker binding; RNA-MaP array; FMN 200 µM where present. The method in brief:
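The apparent Kd is the median of filtered binding-curve fits, one per cluster, to green signal normalised to red-channel RNA signal and control-cluster median Fmax. The clusters were on Illumina sequencing chips, and stalled E. coli RNA polymerase had transcribed the designs on them. Titration used SNAP-549-labelled MS2 coat protein from 0.7 or 1.5 nM, doubling to 3 µM, without and then with constant ligand, in 100 mM Tris-HCl pH 7.5, 80 mM KCl, 4 mM MgCl2, BSA, DTT, yeast tRNA and Tween-20.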

Setting [1] is: designed as: OFF switch for flavin mononucleotide, no ligand.
[2] abbreviates: ligand present: flavin mononucleotide, designed as: OFF switch for flavin mononucleotide.
[3] abbreviates: designed as: ON switch for flavin mononucleotide, no ligand.
The mark [4] stands for this setting: ligand present: flavin mononucleotide, designed as: ON switch for flavin mononucleotide.

In general, apparent Kd refers to the concentration giving half-maximal binding under the conditions of the assay. In the case of “GUAUCGUGAGGAUAUCUAGACUGACUUAGUACAUGUCAGCUGGAGAAGGCACAUGAGGAUCACCCAUGUGAUUA”, the “apparent Kd” value was 22.6 nM under setting [1] and 73.8 nM under setting [2].
On the same counts, the results for “CUUUUGUGAGGAUAUCAGUAGUAAUACAAUAGUAUUACUACUGAGAAGGCACAUGAGGAUCACCCAUGUUCCUC” are 45 nM and 162 nM.
Regarding “GGGUACAUCGGAGGAUAUCAUGUAAAUACAUGAGGAUCACCCAUGUCGAUGGAGACAUCGGUGAUUGAGAAGGCCGAUGUACCG”, the “apparent Kd” value was determined as 14.8 nM under setting [3] and 90 nM under setting [4].
Take “UGUUGUAUUACAGGAUAUCUAUUAUGUUUAUUUAGAGAAGGGUAUUCACAUGAGGAUCACCCAUGUAUAUACGAGGAAGUUGUG”: the “apparent Kd” value was 54.8 nM under setting [3] and 56.2 nM under setting [4].
On to “ACUAGAUGAGGAUAUGCAUAUUUUCGUGUUCUUCUAGAUUAACAUGAGGAUCACCCAUGUAGAAGGCGUCAUUU”, for which the “apparent Kd” value reads like this: under setting [1], 15.7 nM; under setting [2], 18.4 nM.
Turning to “AGUUUGUGAGGAUAUCCAAUAUAUGACAUGAGGAUCACCCAUGUUUCCACUCGUACCUCCGGAGAAGGCACUGCGA”, the “apparent Kd” value reads like this: under setting [1], 21.5 nM; under setting [2], 22.9 nM.
On the same counts, the results for “GGGCGGCGAGGAUAUGCAGGGCGGGCGCGCGGGCGCGCGCGACAUGAGGAUCACCCAUGUAGAAGGCGCCGGGC” are 19.1 nM and 129 nM.
Consider “GCAUGCGUUCGAGGAUAUCGGUGAGAAACGGAACGAGAAGGCGAUAGAAUGUCUCAUCUUAUGAACAUGAGGAUCACCCAUGUA”, for which the “apparent Kd” value by setting is: under setting [3], 32.7 nM; under setting [4], 31.6 nM.
“GCGUGGUUCUAGAAGGUGCUAGCGAUAAGCUAGCAAGGAUAUAGACAUGAGGAUCACCCAUGUCUUAGUGAAAUGGACACACGC”: under setting [2], the “apparent Kd” value amounted to 5.09 nM.
Take “UUAUUUUUACAGAAGGUUUAAUAAUAUGUAUGAGAAGGAUAUGUAACAUGAGGAUCACCCAUGUUUCGUCUAUAUGAGGAUCAU”: the “apparent Kd” value was 6.77 nM under setting [1] and 7.22 nM under setting [2].
Turning to “UGUAUACAUGAGGAUCACCCAUGUAAGGAUAUGCUUUAUUAUUAUUAUUAUUAUUAUUGCAGAAGGUACAUUAU”, the “apparent Kd” value was found to be 35.8 nM under setting [1] and 35.9 nM under setting [2].
With “ACAUGAGGAUCACCCAUGUAUUCAUAGGAUAUACAACAUGAGUUUCAUUCAUGUAAACAUGUAUUGUAGAAGGAUGUUACAUGU”, the “apparent Kd” value is, setting by setting: under setting [1], 13.6 nM; under setting [2], 15 nM.
For the sequence “ACUGGCUUGCAGAAGGGUGACAUGAGGAUCACCCAUGUAGCGGGCCGGCGUAAAGUCAGCGCGCCACAGGAUAUGCAGGCCUCG”, the “apparent Kd” value is, setting by setting: under setting [3], 74 nM; under setting [4], 45.2 nM.
In the case of “AAGAAACAUGAGGAUCACCCAUGUCACCUCACACGAGGAUAUCUGAAUCGAUUAGAUUACGGAGAAGGCGUGAGAA”, the “apparent Kd” value was determined as 30.2 nM under setting [3] and 18.3 nM under setting [4].
The matching figures for “AUAUCCUAGAUAGGAUAUACUGAGGUUGAAUGGGUAGAAGGAUCGUUAGGGAAGACUACAUGAGGAUCACCCAUGUUGUGUAUU”: 218 nM and 182 nM.
“CUGCCGUAGGAGAAGGACGGCGGGUUAUUUUUGUACAUGAGGAUCACCCAUGUAGGAUAUCCUACGUCAGGCGGCCUACUACAG”: the “apparent Kd” value runs as follows: under setting [1], 13.7 nM; under setting [2], 19.8 nM.
Take “UUCAGCUCGUCAGGAUAUACGUCACUGCUUCGGCAGUGUGGUAAGAUCACAUGAGGAUCACCCAUGUAGAAGGGACGAGCUGAC”: the “apparent Kd” value runs as follows: under setting [1], 13.5 nM; under setting [2], 252 nM.
The matching figures for “UGCCUGCAGUCAGGAUAUGAUAACUGGGUAUGGUCUUUGUAACGACAUGAGGAUCACCCAUGUUUUUAGAAGGGACGUGUCAGC”: 363 nM and 127 nM.
Turning to “GCGAUUUAGUAGAAGGUACGAUAUAUAUCAUUGUAAGGAUAUACUUACAUGAGGAUCACCCAUGUUAAGGGUUAUAAUAAUCGC”, the “apparent Kd” value is 195 nM under setting [3] and 134 nM under setting [4].
Regarding “UUAAUUAAAGUGAGGAUAUCUAGAGCCUCGGCUCUAGAGAAGGCACAUGAGGAUCACCCAUGUCUCAAUUAAUU”, the “apparent Kd” value is 15.7 nM under setting [1] and 26.8 nM under setting [2].
